The subject of data set [1] is Rattus norvegicus. In words: Cardiotoxicity in anesthetized Sprague-Dawley rat assessed as increase in heart rate at 3 mg/kg, iv measured for 30 mins relative to control. It is filed as toxicity, organism-based. Conditions: in vivo, 0.5 h. The method in brief: (§1)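 Male Sprague-Dawley rats (200-300 g) were anesthetized with sodium pentobarbital (50 mg/kg i.p. plus 25 mg/kg s.c.). The compound was injected via the cannulated left femoral vein once BP and HR were stable, and HR and MBP were recorded for 30 min. Results are the maximum % increase or decrease from baseline, as mean ± SEM. Where given, silodosin (0.01 mg/kg iv) preceded the compound.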

Data set [2] deals with Rattus norvegicus. As to the kind of experiment: Cardiotoxicity in anesthetized Sprague-Dawley rat assessed as decrease in mean blood pressure at 3 mg/kg, iv measured for 30 mins relative to control. It is filed as toxicity, organism-based. Also noted: scale not given: the % may be the effect or the level left. As to conditions: in vivo, 0.5 h. Put shortly:
as §1

Data set [3] deals with Rattus norvegicus. As to the kind of experiment: Cardiotoxicity in anesthetized Sprague-Dawley rat assessed as decrease in heart rate at 3 mg/kg, iv measured for 30 mins relative to control. Also noted: scale not given: the % may be the effect or the level left. Format: toxicity, organism-based. Conditions: in vivo, 0.5 h. The method in brief:
as §1

Data set [4] has as its target Beta-2 adrenergic receptor (Homo sapiens, UniProt P07550). In words: Agonist activity at human beta2-adrenergic receptor expressed in CHO cells assessed as increase of cAMP level after 30 mins. Format: functional, cell-based. The method in brief:
(§2)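 Stably transfected CHO cells expressing human β1, β2 or β3 or marmoset β3 receptor were grown in Ham's F-12 with 10% FBS and geneticin, seeded at 2×10⁴ cells/well and grown about 20 h. Cells spent 15 min serum-free, then 30 min with compound in medium containing HEPES and isobutylmethylxanthine. Lysate cAMP was measured by kit. […] EC50 is the half-maximal concentration for each compound.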

In data set [5] the target is T1, Beta-3 adrenergic receptor (Homo sapiens, UniProt P13945). In words: Intrinsic activity at human beta3-adrenergic receptor expressed in CHO cells assessed as increase of cAMP level after 30 mins relative to isoproterenol. It is filed as functional, cell-based. The method in brief:
as §2
Target sequence in this assay (P13945 whole entry, looked up): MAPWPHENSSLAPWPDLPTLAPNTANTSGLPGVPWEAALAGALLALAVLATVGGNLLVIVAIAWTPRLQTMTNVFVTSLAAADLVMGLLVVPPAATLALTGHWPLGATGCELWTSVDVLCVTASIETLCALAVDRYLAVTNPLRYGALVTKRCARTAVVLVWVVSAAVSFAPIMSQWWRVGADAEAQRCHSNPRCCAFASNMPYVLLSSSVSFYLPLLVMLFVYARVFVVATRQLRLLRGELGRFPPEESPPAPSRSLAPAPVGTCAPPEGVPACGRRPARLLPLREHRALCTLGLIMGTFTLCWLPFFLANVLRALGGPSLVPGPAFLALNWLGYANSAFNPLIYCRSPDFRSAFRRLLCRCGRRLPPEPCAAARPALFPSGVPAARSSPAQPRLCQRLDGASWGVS

The target of data set [6] is T2, Alpha-1A adrenergic receptor (Homo sapiens) (UniProt P35348).
T2 sequence (whole entry): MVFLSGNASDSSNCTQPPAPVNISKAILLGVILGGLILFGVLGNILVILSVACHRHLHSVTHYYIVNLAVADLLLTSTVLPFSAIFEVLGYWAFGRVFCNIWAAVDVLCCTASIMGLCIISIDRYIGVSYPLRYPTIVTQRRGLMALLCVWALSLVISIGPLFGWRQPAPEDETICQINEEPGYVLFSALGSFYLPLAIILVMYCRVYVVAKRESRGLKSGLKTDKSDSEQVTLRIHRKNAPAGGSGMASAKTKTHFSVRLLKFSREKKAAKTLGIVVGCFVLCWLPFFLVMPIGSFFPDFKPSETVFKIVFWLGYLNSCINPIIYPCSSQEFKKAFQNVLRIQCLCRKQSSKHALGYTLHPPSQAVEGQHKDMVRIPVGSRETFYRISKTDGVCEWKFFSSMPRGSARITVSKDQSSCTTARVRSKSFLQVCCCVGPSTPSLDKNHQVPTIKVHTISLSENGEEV
In words: Intrinsic activity at human alpha1A-adrenergic receptor expressed in HEK293 cells assessed as calcium flux by fluorescence assay relative to norepinephrine. Format: functional, cell-based.

Data set [7] addresses Beta-1 adrenergic receptor (Homo sapiens, UniProt P08588). In words: Agonist activity at human beta1-adrenergic receptor expressed in CHO cells assessed as increase of cAMP level after 30 mins. Format: functional, cell-based. Put shortly:
as §2

For data set [8], the target named is T3, Alpha-1A adrenergic receptor (Homo sapiens, UniProt P35348).
T3 sequence (P35348 whole entry): T2 sequence (whole entry)
As to the kind of experiment: Agonist activity at human alpha1A-adrenergic receptor expressed in HEK293 cells assessed as calcium flux by fluorescence assay. It is filed as functional, cell-based.

The species named for a further data set is Homo sapiens. In words: Selectivity ratio of EC50 for human alpha1A-adrenergic receptor to EC50 for human beta3-adrenergic receptor.
In data set [9] the test system is Rattus norvegicus. In words: Cardiotoxicity in anesthetized Sprague-Dawley rat assessed as increase in mean blood pressure at 3 mg/kg, iv measured for 30 mins relative to control. Format: toxicity, organism-based. Conditions: in vivo, 0.5 h. Put shortly:
as §1

Data set [10] concerns the target T1, Beta-3 adrenergic receptor. As to the kind of experiment: Agonist activity at human recombinant beta3-adrenergic receptor expressed in CHO cells assessed as increase of cAMP level after 30 mins. Format: functional, cell-based.
Target sequence in this assay (P13945 whole entry): as the sequence (P13945 whole entry, looked up) above
The nature of data set [11]: Agonist activity at marmoset beta3-adrenergic receptor. Also noted: species or system Callithrix jacchus. The method in brief:
as §2

The species entered for data set [12] is Callithrix jacchus. As to the kind of experiment: Agonist activity at marmoset beta3-adrenergic receptor relative to isoproterenol. The method in brief:
as §2

The species named for data set [13] is Callithrix jacchus. As to the kind of experiment: Agonist activity at beta3-adrenergic receptor in isolated marmoset urinary bladder smooth muscle assessed as reduction of KCl-induced muscle contraction. It is filed as tissue-based. Put shortly:
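Marmosets anesthetized with ketamine hydrochloride (15 mg/kg, i.m.) and exsanguinated. Bladder body strips (about 10-15 mm × 2-5 mm) were held in Krebs-Henseleit gassed with 95% O2/5% CO2 at 37 °C under 1 g resting tension and equilibrated over 30 min. Tension was recorded isometrically. After the top concentration, papaverine (final 10⁻⁴ mol/L) set each strip's maximum relaxation.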

Data set [14] concerns the target Beta-3 adrenergic receptor (Rattus norvegicus, UniProt P26255). As to the kind of experiment: Agonist activity at rat beta3-adrenergic receptor.
Data set [15] addresses Beta-3 adrenergic receptor (Rattus norvegicus) (UniProt P26255). As to the kind of experiment: Intrinsic activity at rat beta3-adrenergic receptor relative to isoproterenol.

Activity calls are given as the source filed them. The rule behind the calls is not given here.

Chain of Beta-1 adrenergic receptor (P08588 whole entry): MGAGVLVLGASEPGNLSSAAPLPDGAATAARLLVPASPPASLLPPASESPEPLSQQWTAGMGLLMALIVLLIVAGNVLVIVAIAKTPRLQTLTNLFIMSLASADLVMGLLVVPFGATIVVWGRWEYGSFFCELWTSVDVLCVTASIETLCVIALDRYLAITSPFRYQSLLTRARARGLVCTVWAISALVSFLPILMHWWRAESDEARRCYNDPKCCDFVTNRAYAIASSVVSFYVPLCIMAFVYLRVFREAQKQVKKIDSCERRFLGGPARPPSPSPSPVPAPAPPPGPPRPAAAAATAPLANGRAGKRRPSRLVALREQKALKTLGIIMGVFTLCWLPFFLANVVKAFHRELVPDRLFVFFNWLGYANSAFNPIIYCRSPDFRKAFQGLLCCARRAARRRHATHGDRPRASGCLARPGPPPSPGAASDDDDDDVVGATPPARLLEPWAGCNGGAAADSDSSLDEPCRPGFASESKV
Chain of Beta-2 adrenergic receptor (P07550 whole entry): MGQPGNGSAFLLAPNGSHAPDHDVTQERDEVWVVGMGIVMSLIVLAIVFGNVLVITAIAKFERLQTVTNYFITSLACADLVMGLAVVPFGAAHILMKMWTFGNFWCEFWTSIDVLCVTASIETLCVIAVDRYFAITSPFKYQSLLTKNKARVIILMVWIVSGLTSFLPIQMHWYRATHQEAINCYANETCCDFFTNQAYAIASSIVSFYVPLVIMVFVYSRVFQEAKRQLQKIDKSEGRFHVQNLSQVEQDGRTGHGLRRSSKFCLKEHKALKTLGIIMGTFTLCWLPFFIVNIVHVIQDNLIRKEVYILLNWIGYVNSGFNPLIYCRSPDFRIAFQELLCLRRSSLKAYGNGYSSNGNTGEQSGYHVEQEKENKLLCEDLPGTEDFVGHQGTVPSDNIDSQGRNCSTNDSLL
Chain of Beta-3 adrenergic receptor (Rattus norvegicus) (P26255 whole entry): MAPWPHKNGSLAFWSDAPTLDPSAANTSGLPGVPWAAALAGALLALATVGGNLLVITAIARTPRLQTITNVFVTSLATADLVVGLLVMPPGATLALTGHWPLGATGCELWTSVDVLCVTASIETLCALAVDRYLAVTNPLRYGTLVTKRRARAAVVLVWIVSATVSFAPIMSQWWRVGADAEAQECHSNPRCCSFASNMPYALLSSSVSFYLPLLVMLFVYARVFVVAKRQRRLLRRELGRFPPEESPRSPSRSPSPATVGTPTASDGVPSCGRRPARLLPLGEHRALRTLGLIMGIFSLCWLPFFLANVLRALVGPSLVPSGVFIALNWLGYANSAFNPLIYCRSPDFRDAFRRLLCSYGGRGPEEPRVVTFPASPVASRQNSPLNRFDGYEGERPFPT
Chain of Beta-3 adrenergic receptor (Rattus norvegicus, UniProt P26255) (P26255 whole entry): as above

Turning to `CS(=O)(=O)Nc1cccc([C@@H](O)CNCCOc2ccc3c(C4CC4)n[nH]c3c2)c1`, the Activity in the data set with Rattus norvegicus [1] is on record as 5.7%; in the data set with Rattus norvegicus [2], 11%; in the data set on Rattus norvegicus [3] it was 3.3%; with Rattus norvegicus [9], 2.7%. The EC50 was > 10 µM in data set [4], > 10 µM in data set [7], 1.55 µM in [8] and 0.017 µM in data set [10]. In addition, the Intrinsic activity in [5] was 72%; in [6] it was 19%. The Ratio EC50 in the data set listed under Homo sapiens came out at 91.
As to `CS(=O)(=O)Nc1cccc([C@@H](O)CNCCOc2ccc3c(Cl)n[nH]c3c2)c1`, the Intrinsic activity in [5] amounted to 89%; in [6], 91%. The EC50 in data set [8] came out at 0.061 µM; in data set [10], 0.043 µM. The Ratio EC50 in the data set listed under Homo sapiens is 1.4.
The like results for `CC(C)(C)c1n[nH]c2cc(OCCNC[C@H](O)c3cccc(NS(C)(=O)=O)c3)ccc12` were, in that order, 62%, 19%, > 10 µM, 0.338 µM and > 30.
The like results for `CS(=O)(=O)Nc1cccc([C@@H](O)CNCCOc2ccc3c(C4CCC4)n[nH]c3c2)c1` were, in that order, 68%, 4%, > 10 µM, 0.066 µM and > 151.
`Nc1nc(CC(=O)Nc2ccc(CCNC[C@H](O)c3ccccc3)cc2)cs1` [MIRABEGRON]: the Activity with Rattus norvegicus [1] is given as 10%; in the data set with Rattus norvegicus [2], 38.3%; in the data set on Rattus norvegicus [9] it was 3.5%.
Consider `CS(=O)(=O)Nc1cccc([C@@H](O)CNCCOc2ccc3c(-c4ccccc4)n[nH]c3c2)c1`, for which the Intrinsic activity in [5] was determined as 29%; in data set [6], 6%. Besides, the EC50 in data set [8] and in [10] was > 10 µM throughout.
With `CCc1n[nH]c2cc(OCCNC[C@H](O)c3cccc(NS(C)(=O)=O)c3)ccc12`, the Activity in the data set with Rattus norvegicus [1] turned out to be 9.6%; in the data set with Rattus norvegicus [2], 10.8%; in the data set with Rattus norvegicus [3] it was 1.6%; in the data set with Rattus norvegicus [9], 3.1%. Moreover, the EC50 in data set [4] was > 10 µM; in [7] it was > 10 µM; in data set [10] it was 0.014 µM. For the same compound, the results for the Intrinsic activity in data set [5] and in data set [6] were 78% and 31%, respectively. Moreover, in the data set filed under Homo sapiens, the Ratio EC50 was 61.
`CCOc1n[nH]c2cc(OCCNC[C@H](O)c3cccc(NS(C)(=O)=O)c3)ccc12`: the Intrinsic activity in data set [5] is 69%; in data set [6], 59%. The EC50 in [8] came out at 0.277 µM; in data set [10], 0.071 µM. Moreover, in the data set filed under Homo sapiens, the Ratio EC50 came out at 3.9.
Turning to `COc1n[nH]c2cc(OCCNC[C@H](O)c3cccc(NS(C)(=O)=O)c3)ccc12`, the Intrinsic activity in data set [5] is 70%; in data set [6], 60%. Moreover, the EC50 was 0.252 µM in [8] and 0.04 µM in data set [10]. Moreover, in the data set filed under Homo sapiens, the Ratio EC50 turned out to be 6.3.
The like results for `CS(=O)(=O)Nc1cccc([C@@H](O)CNCCOc2ccc3c(C(F)(F)F)n[nH]c3c2)c1` were, in that order, 86%, 31%, 0.812 µM, 0.064 µM and 13.
Regarding `CC(C)c1n[nH]c2cc(OCCNC[C@H](O)c3cccc(NS(C)(=O)=O)c3)ccc12`, the Activity is 3.3% in the data set with Rattus norvegicus [1], 7.6% in the data set on Rattus norvegicus [2], 1.8% with Rattus norvegicus [3] and 4.7% in the data set with Rattus norvegicus [9]. Also, the EC50 in data set [4] is > 10 µM; in data set [11] it was 0.015 µM; in [7], > 10 µM; in data set [8], > 10 µM; in data set [10] it was 0.013 µM; in data set [14] it was 0.535 µM. Moreover, the Intrinsic activity in data set [5] was determined as 69%; in the data set listed under Callithrix jacchus [12], 75%; in [6], 9.1%; in data set [15], 95%. In addition, the result in the data set filed under Callithrix jacchus [13] was Active. Besides, the Ratio EC50 in the data set filed under Homo sapiens is > 769.
With `CS(=O)(=O)Nc1cccc([C@@H](O)CNCCOc2ccc3c(CO)n[nH]c3c2)c1`, the results for the EC50 in data set [8] and in data set [10] were 0.033 µM and 0.111 µM, respectively.

Source of the values: ChEMBL document CHEMBL3600378 (J Med Chem, 2015).
